Data on 2 compounds can be found in ChEMBL document CHEMBL2311276, “Synthesis of amidine and bis amidine derivatives and their evaluation for anti-inflammatory and anticancer activity” (Eur J Med Chem, 2013).

Test [1] deals with NCI-H522. In words: Cytotoxicity against human NCI-H522 cells assessed as growth inhibition at 1 x 10 '-5 M after 24 hrs by MTT assay. As to conditions: NCI-H522, 24 h, read-out: GI. The format is functional. The method, boiled down:
(§1)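 MTT screen at a single concentration of 1 × 10⁻⁵ M, 24 h exposure. Seeding was 5 × 10³ cells/well in RPMI-1640 with 2 mM glutamine. Vehicle was 0.1% final DMSO. MTT was added for 4 h at 37 °C, formazan dissolved in DMSO/glycine buffer (pH 10.5), and A570 read. Percent growth inhibition was calculated against vehicle-treated cells; triplicate, mean of three independent experiments.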

Test [2] deals with HCT-15. The experiment in a line: Cytotoxicity against human HCT15 cells after 24 hrs by MTT assay. It is filed as functional, cell-based. As to conditions: HCT-15, 24 h. Summed up: (§2)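 Cell lines came from NCCS Pune and were grown in RPMI-1640 with 2 mM glutamine, pH 7.4. Cells were seeded at 5 × 10³ per well and exposed to serial dilutions in DMSO for 24 h, with 0.1% final DMSO as vehicle control. MTT (5 mg/ml) was added for 4 h at 37 °C. Formazan was dissolved in DMSO plus Sorensen glycine buffer (pH 10.5) and read at 570 nm. IC50 came from % inhibition versus vehicle; triplicate, mean ± SD of three experiments.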
In general terms: Tetrazolium dyes change colour on reduction, which living cells bring about.

In a further test the test system is COS-1. In words: Cytotoxicity against african green monkey COS1 cells after 24 hrs by MTT assay. It is filed as cell-based. As to conditions: Chlorocebus aethiops, COS-1, 24 h.
Test [3] relates to NCI-H522. The experiment in a line: Cytotoxicity against human NCI-H522 cells after 24 hrs by MTT assay. The following applies: NCI-H522, 24 h. It is filed as functional, cell-based. The method, boiled down:
as §2

Test [4] concerns PA-1. In words: Cytotoxicity against human PA1 cells after 24 hrs by MTT assay. As to conditions: PA-1, 24 h. It is filed as functional, cell-based. The method, boiled down:
as §2

Test [5] deals with T47D. In words: Cytotoxicity against human T47D cells after 24 hrs by MTT assay. The format is functional, cell-based. Summed up: as §2
Test [6] relates to HCT-15. The experiment in a line: Cytotoxicity against human HCT15 cells assessed as growth inhibition at 1 x 10 '-5 M after 24 hrs by MTT assay. It is filed as functional. As to conditions: HCT-15, 24 h, read-out: GI. The method, boiled down: as §1
Test [7] deals with HepG2. In words: Cytotoxicity against human HepG2 cells after 24 hrs by MTT assay. The format is functional, cell-based. As to conditions: HepG2, 24 h. The method, boiled down: as §2
The subject of test [8] is PA-1. The experiment in a line: Cytotoxicity against human PA1 cells assessed as growth inhibition at 1 x 10 '-5 M after 24 hrs by MTT assay. The format is functional. The following applies: PA-1, 24 h, read-out: GI. The method, boiled down: as §1
The subject of test [9] is T47D. The experiment in a line: Cytotoxicity against human T47D cells assessed as growth inhibition at 1 x 10 '-5 M after 24 hrs by MTT assay. The format is functional. As to conditions: read-out: GI. The method, boiled down: as §1
Test [10] deals with HepG2. In words: Cytotoxicity against human HepG2 cells assessed as growth inhibition at 1 x 10 '-5 M after 24 hrs by MTT assay. The format is functional. As to conditions: HepG2, 24 h, read-out: GI. The method, boiled down:
as §1

The test system of a further test is Rattus norvegicus. In words: Antiinflammatory activity in Charles Foster albino rat assessed as inhibition of carrageenan-induced paw edema at 50 mg/kg, po administered 30 mins before carrageenan challenge measured after 1 to 3 hrs by plethysmometer analysis. The format is functional. The method, boiled down: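 Rats of both sexes (120–160 g; pregnant females excluded), five per group, were dosed orally at 50 mg/kg. After 30 min, 0.20 mL of freshly prepared 1% carrageenan in 0.9% NaCl was injected into the plantar aponeurosis of the hind paw. Paw volume was read by water plethysmometer before and 1–3 h later. Percent inhibition was taken against a carrageenan-only control group of five rats.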
In general terms: The carrageenan paw model is a standard test of acute inflammation.

The structures appear in SMILES notation.

The IC50 is the point on the concentration scale where inhibition reaches its midpoint. As usually defined, the inhibition in vivo is the drop in the measured response relative to a control, in per cent. With `N=C(NCCN1CCOCC1)c1cnccn1`, the inhibition of growth at 10 µM with NCI-H522 [1] is 35%; in the test on HCT-15 [6], 6%; with PA-1 [8] it was 51%; in the test with T47D [9] it was 13%; in the test on HepG2 [10], 52%. The IC50 in the test on HCT-15 [2] was 78.3 µM; with COS-1, 173 µM; with NCI-H522 [3] it was 18.2 µM; in the test with PA-1 [4], 13.6 µM; in the test with T47D [5], 55.4 µM; with HepG2 [7], 9.4 µM. Further, the inhibition in vivo at 50 mg/kg in the test on Rattus norvegicus was 15%.
In the case of `N=C(NCCN1CCNCC1)c1ccncc1`, the inhibition of growth at 10 µM in the test with NCI-H522 [1] came out at 17%; with HCT-15 [6], 13%; in the test on PA-1 [8], 46%; with T47D [9], 6%; with HepG2 [10], 10%. Also, the IC50 stood at 35.4 µM in the test on HCT-15 [2]; 147 µM in the test on COS-1; 35.3 µM with NCI-H522 [3]; 19.3 µM in the test on PA-1 [4]; 184 µM in the test with T47D [5]; 191 µM with HepG2 [7]. For the same compound, the inhibition in vivo at 50 mg/kg in the test with Rattus norvegicus stood at 0%.
